What all share (assay type): functional
Assay [1] concerns Mus musculus. Description: In vivo immunosuppressive activity in mouse GVHD (graft-versus-host disease) model and the mean survival days evaluated (dose of 3 mg/kg). The method in brief:
(§1)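 Mouse GVHD model. Compounds were dissolved in aqueous solution and given i.p. on days 1 to 10 (day 6 omitted), first at 3 mg/kg/day and then at 1 mg/kg/day. Survival was followed to day 60 after cell injection and reported as mean survival in days ± deviation.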

For assay [2], the system named is Mus musculus. The assay is described as follows: In vivo immunosuppressive activity at a dose of 1 mg/kg in mouse GVHD (graft-versus-host disease) model and the mean survival days evaluated. The method in brief: as §1
The species entered for assay [3] is Rattus norvegicus. Description: Compound is evaluated for prevention of graft rejection after heart allotransplantation in the dark agouti Lewis rat combination. In short, it runs like this:
(§2)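 Dark Agouti donor hearts transplanted into Lewis rat recipients (fully histoincompatible; high-responder recipient). Compounds given daily i.p. at 6 mg/kg/day for 10 days, starting 1 day after surgery. Graft survival recorded for each animal in days and reported as mean ± SD, with a statistical comparison against controls.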

The test system of assay [4] is Rattus norvegicus. Description: Compound (6 mg/kg) is evaluated for prevention of graft rejection after heart allotransplantation in the Dark Agouti to Lewis rat combination. The method in brief: as §2

Consider `CN(CCCCNCCCN)C(=O)CC(=O)NCCCCCCN=C(N)N`, for which, in assay [1], the Mean survival came out at 12 days.

`CN(CCCCNCCCN)C(=O)OCC(=O)NCCCCCCN=C(N)N` came in with a Mean survival in assay [1] of 15 days.

As for `NCCCNCCCCC(=O)NCC(=O)NCCCCCCN=C(N)N`, in assay [1], the Mean survival is 22 days.

For the compound `NCCCNCCCCNC(=O)SCC(=O)NCCCCCCN=C(N)N`, the Mean survival in assay [1] was found to be 17 days.

For the compound `NCCCNCCCCNC(=O)C(F)C(=O)NCCCCCCN=C(N)N` (configuration not stated), the figures for the Mean survival in assay [2] and in assay [1] were 18 days and 60 days, respectively.

Turning to `CN(CCCCCCN=C(N)N)C(=O)COC(=O)NCCCCNCCCN`, the Mean survival in assay [1] is 14 days.

In assay [1], `NCCCNCCCCNC(=O)C(O)CC(=O)NCCCCCCN=C(N)N` (configuration not stated) displayed a Mean survival of 15 days.

The compound `CC(C(=O)NCCCCCCN=C(N)N)C(=O)NCCCCNCCCN` (configuration not stated) returned a Mean survival in assay [1] of 16 days.

Turning to `NCCCNCCCCNC(=O)CNC(=O)NCCCCCCN=C(N)N`, the Mean survival in assay [1] turned out to be 24 days.

Compound `NCCCNCCCCNC(=O)C(N)C(=O)NCCCCCCN=C(N)N` (configuration not stated) gave a Mean survival in assay [1] of 16 days.

In assay [1], `CN(CC(=O)NCCCCCCN=C(N)N)C(=O)NCCCCNCCCN` had a Mean survival of 17 days.

For `NCCCNCCCCNC(=O)NCC(=O)NCCCCCCN=C(N)N`, the results for the Mean survival in assay [3], in assay [2] and in assay [1] were 12 days, 42 days and 48 days, respectively.

With `NCCCNCCCCNC(=O)CC(=O)NCCCCCCN=C(N)N`, the figures for the Mean survival in assay [2], in assay [1] and in assay [4] were 53 days, 52 days and 9 days, respectively.

In assay [1], `NCCCNCCCCNS(=O)(=O)CC(=O)NCCCCCCN=C(N)N` registered a Mean survival of 15 days.

Regarding `NCCCNCCCCNC(=O)OCCNCCCCCCN=C(N)N`, the Mean survival in assay [1] is 34 days.

Compound `NCCCNCCCCCC(=O)NCC(=O)NCCCCCCN=C(N)N` displayed a Mean survival in assay [1] of 18 days.

In the case of `COC(C(=O)NCCCCCCN=C(N)N)C(=O)NCCCCNCCCN` (configuration not stated), the Mean survival in assay [2] was 27 days; in assay [1], 55 days.

As for `NCCCNCCCCOC(=O)NCNC(=O)CCCCCCN=C(N)N`, the Mean survival in assay [2] stood at 32 days; in assay [1] it was 58 days.

With `NCCCNCCCCNC(=O)C(=O)NCCCCCCN=C(N)N`, the Mean survival was 53 days in assay [2], 34 days in assay [1] and 12 days in assay [4].

`NCCCNCCCCNC(=O)/C=C/C(=O)NCCCCCCN=C(N)N` gave a Mean survival in assay [1] of 17 days.

`NCCCNCCCCNC(=O)C(Cc1ccccc1)C(=O)NCCCCCCN=C(N)N` (configuration not stated) displayed a Mean survival in assay [1] of 16 days.

As to `COC(OC)(C(=O)NCCCCCCN=C(N)N)C(=O)NCCCCNCCCN`, in assay [1], the Mean survival was 12 days.

For `NCCCNCCCCNC(=O)C(CO)(CO)C(=O)NCCCCCCN=C(N)N`, the Mean survival in assay [1] was found to be 17 days.

Consider `NCCCNCCCCOC(=O)NCC(=O)NCCCCCCN=C(N)N`, for which the figures for the Mean survival in assay [2] and in assay [1] were 55 days and 48 days, respectively.

On to `CC(=O)NC(C(=O)NCCCCCCN=C(N)N)C(=O)NCCCCNCCCN` (configuration not stated), for which the Mean survival in assay [1] was determined as 16 days.

In assay [1], `NCCCNCCCCNC(=O)/C=C\C(=O)NCCCCCCN=C(N)N` came in with a Mean survival of 17 days.

On to `NCCCNCCCCNC(=O)C(C(=O)NCCCCCCN=C(N)N)c1ccccc1` (configuration not stated), for which, in assay [1], the Mean survival was 19 days.

Turning to `NCCCNCCCCNC(=O)COC(=O)NCCCCCCN=C(N)N`, the Mean survival in assay [1] turned out to be 13 days.

For the compound `NCCCNCCCCNC(=O)CCCCCCCCCN=C(N)N`, the Mean survival in assay [1] was determined as 16 days.

`NCCCNCCCCNC(=O)C(OCc1ccccc1)C(=O)NCCCCCCN=C(N)N` (configuration not stated) displayed a Mean survival in assay [1] of 14 days.

With `CN(CCCCCCN=C(N)N)C(=O)CC(=O)NCCCCNCCCN`, the Mean survival in assay [1] worked out at 14 days.

For `NCCCNCCCCNC(=O)C(O)C(=O)NCCCCCCN=C(N)N` (configuration not stated), the Mean survival in assay [2] was determined as 12 days; in assay [1], 53 days; in assay [4], 33 days.

In assay [1], `NCCCNCCCCNC(=O)NCCC(=O)NCCCCCCN=C(N)N` gave a Mean survival of 15 days.

Take `NCCCNCCCCNC(=O)CCC(=O)NCCCCCCN=C(N)N`: in assay [1], the Mean survival came out at 16 days.

Compound `CC(C)(C(=O)NCCCCCCN=C(N)N)C(=O)NCCCCNCCCN` had a Mean survival in assay [1] of 15 days.

In assay [1], `CCC(C(=O)NCCCCCCN=C(N)N)C(=O)NCCCCNCCCN` (configuration not stated) displayed a Mean survival of 19 days.

Consider `NCCCNCCCCNCCC(=O)NCCCCCCN=C(N)N`, for which the Mean survival in assay [1] was found to be 13 days.

`NCCCNCCCCNC(=O)OCCC(=O)NCCCCCCN=C(N)N` gave a Mean survival in assay [1] of 13 days.

`NCCCNCCCCNC(=O)CCCC(=O)NCCCCCCN=C(N)N` displayed a Mean survival in assay [1] of 15 days.

`N=C(N)NCCCCCCC(=O)NC(O)C(=O)NCCCCNCCCN` (configuration not stated) [GUSPERIMUS]: the figures for the Mean survival in assay [2], in assay [1] and in assay [4] were 38 days, 57 days and 38 days, respectively.

For the compound `N=C(N)NCCCCCCNC(=O)COC(=O)NCCCCNCCCN` [TRESPERIMUS], the values for the Mean survival in assay [2], in assay [1] and in assay [4] were 46 days, 58 days and 54 days, respectively.

Source of the values: ChEMBL document CHEMBL1132418, “Structure-immunosuppressive activity relationships of new analogues of 15-deoxyspergualin. 1. Structural modifications of the hydroxyglycine moiety” (1999).
